Consider one compound from ChEMBL document CHEMBL4257564, “Rational Design, Synthesis, and Pharmacological Characterization of Novel Ghrelin Receptor Inverse Agonists as Potential Treatment against Obesity-Related Metabolic Diseases” (J Med Chem, 2018).

Bounds are passed on as bounds.

Data set [1] has as its system Mus musculus. Nature of the data set: Anti-obesity activity in C57BL/6J mouse assessed as inhibition of anamorelin-induced increase in food intake by measuring cumulative food intake at 30 mg/kg, po pretreated for 10 mins followed by anamorelin addition and measured after 4 hrs post dose (reference value: 2.09 +/- 0.08 g).
The nature of data set [2]: Volume of distribution in rat at 3 mg/kg, iv after 24 hrs by LC-MS/MS analysis. It is filed as ADME, organism-based. The note with it: in vivo. The essentials:
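Rats given 3 mg/kg i.v. via tail vein, in 2% DMSO/50% of 40% HP-β-CD. EDTA plasma sampled at 0.08–24 h and analysed by LC-MS/MS, calibration range 5-5000 ng/mL.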

Data set [3] is described as follows: Clearance in mouse liver microsomes at 0.625 uM preincubated for 5 mins followed by NADPH addition and measured after 60 mins by LC-MS/MS analysis. It is filed as ADME, microsome. Conditions: read-out: CLH; call rule not given here. The essentials: (§1)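 Liver microsomes (0.625 mg/mL protein) in 50 mM potassium phosphate pH 7.4 with 0.625 µM test item, prewarmed 5 min at 37 °C. Reaction started with NADPH (5 mM solution). Samples taken at 0, 5, 15, 30 and 60 min into cold MeCN with internal standard, analysed by LC-MS/MS. Intrinsic clearance derived by the half-life approach.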
Background: Liver microsomes are a subcellular fraction often used to study metabolism.

Data set [4] relates to Mus musculus. Briefly: Anti-obesity activity in C57BL/6J mouse assessed as inhibition of anamorelin-induced increase in food intake by measuring cumulative food intake at 10 mg/kg, ip pretreated for 10 mins followed by anamorelin addition and measured after 4 hrs post dose (reference value: 2.09 +/- 0.08 g). It counts as functional. An outline of the steps: (§2)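 Male C57BL/6J mice (18–22 g at arrival), fed ad libitum. Dosed 10 mg/kg i.p. at t = 0 in 10% DMAC/6% Solutol HS 15/84% PBS, then anamorelin 30 mg/kg p.o. (0.5% CMC) at 10 min. Cumulative food intake recorded at 1, 2, 4, 8 and 24 h; n=6 per group; mean ± SEM; ANOVA with Dunnett test versus vehicle+anamorelin.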

The nature of data set [5]: Tmax in rat at 3 mg/kg, po via gavage by LC-MS/MS analysis. Conditions: in vivo. It is filed as ADME, organism-based. An outline of the steps:
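Rats given 3 mg/kg by oral gavage as a suspension in 2% DMSO/98% of 0.5% CMC. EDTA plasma sampled at 0.25–24 h and analysed by LC-MS/MS. Bioavailability estimated against the 3 mg/kg i.v. arm.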

For data set [6], the system named is Mus musculus. Briefly: Anti-obesity activity in C57BL/6J mouse assessed as inhibition of anamorelin-induced increase in food intake by measuring cumulative food intake at 10 mg/kg, ip pretreated for 10 mins followed by anamorelin addition and measured after 24 hrs post dose (reference value: 8.31 +/- 0.2 g). It is filed as functional. An outline of the steps:
as §2

The subject of data set [7] is Mus musculus. Briefly: Anti-obesity activity in C57BL/6J mouse assessed as inhibition of anamorelin-induced increase in food intake by measuring cumulative food intake at 10 mg/kg, ip pretreated for 10 mins followed by anamorelin addition and measured after 8 hrs post dose (reference value: 2.97 +/- 0.09 g). It counts as functional. An outline of the steps: as §2
Data set [8] deals with Growth hormone secretagogue receptor type 1 (Homo sapiens, UniProt Q92847). Briefly: Agonist activity at recombinant human GHSR1a expressed in HEK293 cells assessed as induction of intracellular calcium release after 15 mins by FLIPR assay. It is filed as functional, cell-based. Conditions: hek293. An outline of the steps:
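HEK293 cells stably expressing human GHSR1a, seeded 24 h before the run, then loaded with calcium dye for 30-60 min at room temperature or 37 °C. DMSO-dissolved compounds were added and intracellular calcium release was monitored by FLIPR fluorescence.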
In general terms: Calcium flux is commonly read through the fluorescence of an indicator in the cells.

Data set [9] is described as follows: Clearance in rat liver microsomes at 0.625 uM preincubated for 5 mins followed by NADPH addition and measured after 60 mins by LC-MS/MS analysis. It counts as ADME, microsome. Conditions: read-out: CLH. An outline of the steps:
as §1

Chain of Growth hormone secretagogue receptor type 1 (Q92847 whole entry): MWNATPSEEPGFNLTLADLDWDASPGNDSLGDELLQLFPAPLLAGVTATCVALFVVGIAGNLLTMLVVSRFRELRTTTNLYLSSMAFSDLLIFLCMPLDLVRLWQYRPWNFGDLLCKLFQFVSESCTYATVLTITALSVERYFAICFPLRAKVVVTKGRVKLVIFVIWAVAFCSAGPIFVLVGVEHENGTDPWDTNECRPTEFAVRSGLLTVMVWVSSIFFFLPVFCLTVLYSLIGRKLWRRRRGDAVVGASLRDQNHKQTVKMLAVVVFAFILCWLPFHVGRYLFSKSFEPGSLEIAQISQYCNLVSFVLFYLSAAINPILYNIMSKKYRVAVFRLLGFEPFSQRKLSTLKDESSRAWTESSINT

By Vd is commonly meant the apparent volume that relates the amount in the body to the concentration in plasma or blood. Low readings indicate confinement near the circulation, high ones extensive tissue distribution. For orientation: Tmax means the time at which the peak concentration occurs. For the compound `Cc1cc(-c2ccc3c(c2)CC[C@H]3N2CCC(N(C)C(=O)N[C@@H](C)c3ccc(C#CC4CC4)c(Cl)c3Cl)CC2)ncn1`, the Activity in the data set on Mus musculus [1] is 1.45 g; with Mus musculus [4], 1.66 g; with Mus musculus [6] it was 7.63 g; in the data set with Mus musculus [7] it was 2.78 g. This compound yielded a Vd in data set [2] of 8.48 L/kg. The microsomal CLint at 0.625 µM is less than 10 µL/min/mg in [3] and 57.8 µL/min/mg in data set [9]. Moreover, in [5], the Tmax worked out at 6.7 h. In data set [8], the EC50 result is listed as “Not Active”.
